Assay results taken from ChEMBL document CHEMBL4152188, “Design, synthesis and biological evaluation of C(4) substituted monobactams as antibacterial agents against multidrug-resistant Gram-negative bacteria” (Eur J Med Chem, 2018).

Legend:
Format in all cases: functional
Klebsiella pneumoniae [1] = experiment: Antibacterial activity against KPC-2 producing Klebsiella pneumoniae isolate 209632 after 18 hrs by CLSI broth microdilution method; details: isolate 209632, 18 h
Pseudomonas aeruginosa [2] = experiment: Antibacterial activity against IMP-4 producing Pseudomonas aeruginosa isolate 207272 after 18 hrs in presence of BPL by CLSI broth microdilution method; details: isolate 207272, 18 h
Procedure, shortened: (§1)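 CLSI broth microdilution against clinical isolates (ESBL E. coli, KPC-2 MDR K. pneumoniae, IMP-4 MDR P. aeruginosa; five per species). Iron limitation: Mueller-Hinton broth supplemented with 16 mg/liter 2,2'-bipyridyl to complex iron and induce iron uptake systems. Read-out: MIC.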

Klebsiella pneumoniae [3] = experiment: Antibacterial activity against KPC-2 producing Klebsiella pneumoniae isolate 212423 after 18 hrs in presence of BPL by CLSI broth microdilution method; details: isolate 212423, 18 h; procedure, shortened: as §1
Escherichia coli [4] = experiment: Selectivity index, ratio of MIC for against extended-spectrum beta-lactamase producing Escherichia coli isolate 209285 to MIC for extended-spectrum beta-lactamase producing Escherichia coli isolate 209285 in presence of BPL
Pseudomonas aeruginosa [5] = experiment: Antibacterial activity against IMP-4 producing Pseudomonas aeruginosa isolate 209471 after 18 hrs in presence of BPL by CLSI broth microdilution method; details: isolate 209471, 18 h; procedure, shortened: as §1
Klebsiella pneumoniae [6] = experiment: Antibacterial activity against KPC-2 producing Klebsiella pneumoniae isolate 209735 after 18 hrs in presence of BPL by CLSI broth microdilution method; details: isolate 209735, 18 h; procedure, shortened: as §1
Klebsiella pneumoniae [7] = experiment: Antibacterial activity against KPC-2 producing Klebsiella pneumoniae isolate 209632 after 18 hrs in presence of BPL by CLSI broth microdilution method; details: isolate 209632, 18 h; procedure, shortened: as §1
Escherichia coli [8] = experiment: Selectivity index, ratio of MIC for against extended-spectrum beta-lactamase producing Escherichia coli isolate 208687 to MIC for extended-spectrum beta-lactamase producing Escherichia coli isolate 208687 in presence of BPL
Escherichia coli [9] = experiment: Antibacterial activity against extended-spectrum beta-lactamase producing Escherichia coli isolate 209285 after 18 hrs by CLSI broth microdilution method; details: isolate 209285, 18 h
Escherichia coli [10] = experiment: Selectivity index, ratio of MIC for against extended-spectrum beta-lactamase producing Escherichia coli isolate 106342 to MIC for extended-spectrum beta-lactamase producing Escherichia coli isolate 106342 in presence of BPL
Klebsiella pneumoniae [11] = experiment: Antibacterial activity against KPC-2 producing Klebsiella pneumoniae isolate 212423 after 18 hrs by CLSI broth microdilution method; details: isolate 212423, 18 h
Klebsiella pneumoniae [12] = experiment: Selectivity index, ratio of MIC for against KPC-2 producing Klebsiella pneumoniae isolate 212423 to MIC for against KPC-2 producing Klebsiella pneumoniae isolate 212423 in presence of BPL
Pseudomonas aeruginosa [13] = experiment: Antibacterial activity against IMP-4 producing Pseudomonas aeruginosa isolate 208247 after 18 hrs by CLSI broth microdilution method; details: isolate 208247, 18 h
Escherichia coli [14] = experiment: Selectivity index, ratio of MIC for against Escherichia coli isolate 210737 to MIC for Escherichia coli isolate 210737 in presence of BPL
Escherichia coli [15] = experiment: Antibacterial activity against Escherichia coli isolate 210737 after 18 hrs by CLSI broth microdilution method; details: isolate 210737, 18 h
Escherichia coli [16] = experiment: Antibacterial activity against extended-spectrum beta-lactamase producing Escherichia coli isolate 212648 after 18 hrs in presence of BPL by CLSI broth microdilution method; details: isolate 212648, 18 h; procedure, shortened: as §1
Escherichia coli [17] = experiment: Antibacterial activity against extended-spectrum beta-lactamase producing Escherichia coli isolate 208687 after 18 hrs by CLSI broth microdilution method; details: isolate 208687, 18 h
Klebsiella pneumoniae [18] = experiment: Selectivity index, ratio of MIC for against KPC-2 producing Klebsiella pneumoniae isolate 209735 to MIC for against KPC-2 producing Klebsiella pneumoniae isolate 209735 in presence of BPL
Escherichia coli [19] = experiment: Selectivity index, ratio of MIC for against extended-spectrum beta-lactamase producing Escherichia coli isolate 212648 to MIC for extended-spectrum beta-lactamase producing Escherichia coli isolate 212648 in presence of BPL
Pseudomonas aeruginosa [20] = experiment: Antibacterial activity against IMP-4 producing Pseudomonas aeruginosa isolate 209321 after 18 hrs in presence of BPL by CLSI broth microdilution method; details: isolate 209321, 18 h; procedure, shortened: as §1
Klebsiella pneumoniae [21] = experiment: Selectivity index, ratio of MIC for against KPC-2 producing Klebsiella pneumoniae isolate 212229 to MIC for against KPC-2 producing Klebsiella pneumoniae isolate 212229 in presence of BPL
Pseudomonas aeruginosa [22] = experiment: Selectivity index, ratio of MIC for against IMP-4 producing Pseudomonas aeruginosa isolate 209471 to MIC for against IMP-4 producing Pseudomonas aeruginosa isolate 209471 in presence of BPL
Klebsiella pneumoniae [23] = experiment: Antibacterial activity against KPC-2 producing Klebsiella pneumoniae isolate 209735 after 18 hrs by CLSI broth microdilution method; details: isolate 209735, 18 h
Klebsiella pneumoniae [24] = experiment: Antibacterial activity against KPC-2 producing Klebsiella pneumoniae isolate 212232 after 18 hrs by CLSI broth microdilution method; details: isolate 212232, 18 h
Escherichia coli [25] = experiment: Antibacterial activity against Escherichia coli isolate 210737 after 18 hrs in presence of BPL by CLSI broth microdilution method; details: isolate 210737, 18 h; procedure, shortened: as §1
Pseudomonas aeruginosa [26] = experiment: Antibacterial activity against IMP-4 producing Pseudomonas aeruginosa isolate 212886 after 18 hrs by CLSI broth microdilution method; details: isolate 212886, 18 h
Pseudomonas aeruginosa [27] = experiment: Selectivity index, ratio of MIC for against IMP-4 producing Pseudomonas aeruginosa isolate 207272 to MIC for against IMP-4 producing Pseudomonas aeruginosa isolate 207272 in presence of BPL
Pseudomonas aeruginosa [28] = experiment: Antibacterial activity against IMP-4 producing Pseudomonas aeruginosa isolate 209471 after 18 hrs by CLSI broth microdilution method; details: isolate 209471, 18 h
Pseudomonas aeruginosa [29] = experiment: Antibacterial activity against IMP-4 producing Pseudomonas aeruginosa isolate 208247 after 18 hrs in presence of BPL by CLSI broth microdilution method; details: isolate 208247, 18 h; procedure, shortened: as §1
Escherichia coli [30] = experiment: Antibacterial activity against extended-spectrum beta-lactamase producing Escherichia coli isolate 106342 after 18 hrs in presence of BPL by CLSI broth microdilution method; details: isolate 106342, 18 h; procedure, shortened: as §1
Escherichia coli [31] = experiment: Antibacterial activity against extended-spectrum beta-lactamase producing Escherichia coli isolate 208687 after 18 hrs in presence of BPL by CLSI broth microdilution method; details: isolate 208687, 18 h; procedure, shortened: as §1
Klebsiella pneumoniae [32] = experiment: Selectivity index, ratio of MIC for against KPC-2 producing Klebsiella pneumoniae isolate 209632 to MIC for against KPC-2 producing Klebsiella pneumoniae isolate 209632 in presence of BPL
Escherichia coli [33] = experiment: Antibacterial activity against extended-spectrum beta-lactamase producing Escherichia coli isolate 209285 after 18 hrs in presence of BPL by CLSI broth microdilution method; details: isolate 209285, 18 h; procedure, shortened: as §1
Escherichia coli [34] = experiment: Antibacterial activity against extended-spectrum beta-lactamase producing Escherichia coli isolate 212648 after 18 hrs by CLSI broth microdilution method; details: isolate 212648, 18 h
Pseudomonas aeruginosa [35] = experiment: Antibacterial activity against IMP-4 producing Pseudomonas aeruginosa isolate 212886 after 18 hrs in presence of BPL by CLSI broth microdilution method; details: isolate 212886, 18 h; procedure, shortened: as §1
Pseudomonas aeruginosa [36] = experiment: Antibacterial activity against IMP-4 producing Pseudomonas aeruginosa isolate 209321 after 18 hrs by CLSI broth microdilution method; details: isolate 209321, 18 h
Klebsiella pneumoniae [37] = experiment: Antibacterial activity against KPC-2 producing Klebsiella pneumoniae isolate 212229 after 18 hrs by CLSI broth microdilution method; details: isolate 212229, 18 h
Pseudomonas aeruginosa [38] = experiment: Antibacterial activity against IMP-4 producing Pseudomonas aeruginosa isolate 207272 after 18 hrs by CLSI broth microdilution method; details: isolate 207272, 18 h
Pseudomonas aeruginosa [39] = experiment: Selectivity index, ratio of MIC for against IMP-4 producing Pseudomonas aeruginosa isolate 208247 to MIC for against IMP-4 producing Pseudomonas aeruginosa isolate 208247 in presence of BPL
Klebsiella pneumoniae [40] = experiment: Antibacterial activity against KPC-2 producing Klebsiella pneumoniae isolate 212229 after 18 hrs in presence of BPL by CLSI broth microdilution method; details: isolate 212229, 18 h; procedure, shortened: as §1
Escherichia coli [41] = experiment: Antibacterial activity against extended-spectrum beta-lactamase producing Escherichia coli isolate 106342 after 18 hrs by CLSI broth microdilution method; details: isolate 106342, 18 h
Klebsiella pneumoniae [42] = experiment: Selectivity index, ratio of MIC for against KPC-2 producing Klebsiella pneumoniae isolate 212232 to MIC for against KPC-2 producing Klebsiella pneumoniae isolate 212232 in presence of BPL
Klebsiella pneumoniae [43] = experiment: Antibacterial activity against KPC-2 producing Klebsiella pneumoniae isolate 212232 after 18 hrs in presence of BPL by CLSI broth microdilution method; details: isolate 212232, 18 h; procedure, shortened: as §1

CC(C)C(O/N=C(\C(=O)N[C@@H]1C(=O)N(S(=O)(=O)O)[C@@H]1CSc1nc2ccccc2o1)c1csc(N)n1)c1cc(=O)c(O)cn1O (stereo partly drawn)
8: Selectivity Index (Klebsiella pneumoniae [42])
0.5 µg/mL: MIC (Escherichia coli [25]) | MIC (Klebsiella pneumoniae [43])
2: Selectivity Index (Escherichia coli [4]) | Selectivity Index (Escherichia coli [10]) | Selectivity Index (Klebsiella pneumoniae [12]) | Selectivity Index (Escherichia coli [14]) | Selectivity Index (Klebsiella pneumoniae [18]) | Selectivity Index (Escherichia coli [19]) | Selectivity Index (Klebsiella pneumoniae [21])
64 µg/mL: MIC (Pseudomonas aeruginosa [2]) | MIC (Pseudomonas aeruginosa [5]) | MIC (Pseudomonas aeruginosa [13]) | MIC (Pseudomonas aeruginosa [28]) | MIC (Pseudomonas aeruginosa [29]) | MIC (Pseudomonas aeruginosa [38])
1: Selectivity Index (Pseudomonas aeruginosa [22]) | Selectivity Index (Pseudomonas aeruginosa [27]) | Selectivity Index (Klebsiella pneumoniae [32]) | Selectivity Index (Pseudomonas aeruginosa [39])
4: Selectivity Index (Escherichia coli [8])
1 µg/mL: MIC (Escherichia coli [15]) | MIC (Escherichia coli [16]) | MIC (Escherichia coli [30]) | MIC (Escherichia coli [31]) | MIC (Klebsiella pneumoniae [40])
2 µg/mL: MIC (Klebsiella pneumoniae [1]) | MIC (Klebsiella pneumoniae [3]) | MIC (Klebsiella pneumoniae [6]) | MIC (Klebsiella pneumoniae [7]) | MIC (Escherichia coli [33]) | MIC (Escherichia coli [34]) | MIC (Klebsiella pneumoniae [37]) | MIC (Escherichia coli [41])
4 µg/mL: MIC (Escherichia coli [9]) | MIC (Klebsiella pneumoniae [11]) | MIC (Escherichia coli [17]) | MIC (Klebsiella pneumoniae [23]) | MIC (Klebsiella pneumoniae [24])
> 64 µg/mL: MIC (Pseudomonas aeruginosa [20]) | MIC (Pseudomonas aeruginosa [26]) | MIC (Pseudomonas aeruginosa [35]) | MIC (Pseudomonas aeruginosa [36])
